Test results: publication PMC4839290 (Journal of medicinal chemistry, 2015)
Entries after “also recorded” stand apart in the source; their conditions may differ. One block for each compound: values may come before it.

Key:
Male C57Bl/6 mice = test: Behavioral convulsions, modified Racine score; type: in vivo; conditions: for behavioral convulsions (modified Racine score 0–5): 10% Tween 80, monitored 3 h, n = 3
In short: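 Male C57Bl/6 mice (25–30 g) got a single ip dose of test compound (100 mg/kg) or a reference mGlu5 ago-PAM (1 or 3 mg/kg). Behavior was watched continuously for 3 h and convulsions were scored on a modified Racine scale (0–5).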

human mGlu1 WT receptor [1] = biological target: T1, human mGlu1 WT receptor (Homo sapiens, UniProt Q13255); test: Calcium mobilization mGlu1 assay; type: cell-based
[2] = In vitro intrinsic and hepatic clearance, rat; type: in vitro ADME
[3] = Plasma free fraction, rat plasma; type: in vitro ADME
[4] = Ex vivo metabolism/stability in human plasma; type: in vitro ADME; conditions: 10 μM incubation, 37 °C, 4 h, mass spectrometry
In short: (§1)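 Test compound at 10 μM incubation concentration in rat or human plasma at 37 °C. Samples were taken at 0 and 4 h and analysed by mass spectrometry for remaining parent and for metabolites formed.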

rat mGlu1 WT receptors = rat mGlu1 WT receptors (Rattus norvegicus, UniProt P23385); test: Calcium mobilization concentration-response curves on rat mGlu1; type: cell-based
[5] = Ex vivo metabolism/stability in rat plasma; type: in vitro ADME; conditions: 10 μM incubation, 37 °C, 4 h, mass spectrometry
In short: as §1

[6] = Plasma free fraction, human plasma; type: in vitro ADME
[7] = In vitro intrinsic and hepatic clearance, human; type: in vitro ADME
[8] = tested on: CA3 pyramidal cell body layer in a mouse hippocampal slice preparation; test: Extracellular recording of spontaneous spike
In short: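 Hippocampal slices with extracellular recording from the CA3 pyramidal cell body layer. Frequency of spontaneous activity was tracked before, during and after bath application and washout of test compound (10 μM) or DHPG (50 μM, positive control). Each was compared with baseline by paired t test, n = 6 per treatment.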

hmGlu4 = hmGlu4 (Homo sapiens, UniProt Q14833); test: Calcium mobilization assay, mGlu4 PAM activity; type: cell-based; conditions: n = 3 in triplicate
mGlu2 = test: Standard fold-shift selectivity assay; type: cell-based; conditions: 10 μM compound
[9] = tested on: human mGlu1 mutant receptors (P729T, A683E, Y632H, P1014S); type: cell-based; conditions: noted at compound concentrations above 1 μM
human mGlu1 WT receptor [10] = biological target: T1, human mGlu1 WT receptor; test: Fold-shift of glutamate concentration-response curve, human mGlu1 WT cells; type: cell-based; conditions: 10 μM compound
Rat iv PK = type: in vivo; conditions: rat iv PK (0.2 mg/kg)

T1 sequence (Q13255 19-1194): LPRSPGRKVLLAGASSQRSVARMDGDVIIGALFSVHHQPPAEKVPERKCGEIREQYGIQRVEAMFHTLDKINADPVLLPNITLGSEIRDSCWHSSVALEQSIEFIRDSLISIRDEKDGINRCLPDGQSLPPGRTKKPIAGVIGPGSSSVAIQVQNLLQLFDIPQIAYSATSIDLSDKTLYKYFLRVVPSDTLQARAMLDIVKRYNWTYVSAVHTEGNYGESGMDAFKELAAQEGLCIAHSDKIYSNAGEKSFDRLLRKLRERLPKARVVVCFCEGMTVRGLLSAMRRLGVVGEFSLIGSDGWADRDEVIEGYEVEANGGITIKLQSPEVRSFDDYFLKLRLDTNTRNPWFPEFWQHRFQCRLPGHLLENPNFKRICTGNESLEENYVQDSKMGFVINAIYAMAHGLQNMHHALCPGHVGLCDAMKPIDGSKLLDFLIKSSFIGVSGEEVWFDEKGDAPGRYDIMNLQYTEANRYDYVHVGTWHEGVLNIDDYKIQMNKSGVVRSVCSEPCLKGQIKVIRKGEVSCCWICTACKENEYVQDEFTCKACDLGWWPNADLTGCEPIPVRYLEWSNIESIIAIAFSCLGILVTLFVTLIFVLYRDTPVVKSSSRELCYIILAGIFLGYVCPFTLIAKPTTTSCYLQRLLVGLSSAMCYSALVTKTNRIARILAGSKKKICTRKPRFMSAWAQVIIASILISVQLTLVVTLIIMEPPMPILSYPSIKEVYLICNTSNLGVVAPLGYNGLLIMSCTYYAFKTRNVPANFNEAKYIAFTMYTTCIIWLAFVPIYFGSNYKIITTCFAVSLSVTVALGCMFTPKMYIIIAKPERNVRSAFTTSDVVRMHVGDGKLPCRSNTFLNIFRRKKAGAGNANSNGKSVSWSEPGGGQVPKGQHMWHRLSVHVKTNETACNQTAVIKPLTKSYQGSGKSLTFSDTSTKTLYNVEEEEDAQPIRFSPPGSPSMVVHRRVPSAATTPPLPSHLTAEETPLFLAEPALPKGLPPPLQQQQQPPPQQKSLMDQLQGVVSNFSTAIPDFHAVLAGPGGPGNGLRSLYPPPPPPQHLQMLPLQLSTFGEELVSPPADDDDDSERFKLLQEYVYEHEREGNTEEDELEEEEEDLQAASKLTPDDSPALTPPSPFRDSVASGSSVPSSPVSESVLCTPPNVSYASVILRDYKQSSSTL
Chain of rat mGlu1 WT receptors (P23385 19-1199): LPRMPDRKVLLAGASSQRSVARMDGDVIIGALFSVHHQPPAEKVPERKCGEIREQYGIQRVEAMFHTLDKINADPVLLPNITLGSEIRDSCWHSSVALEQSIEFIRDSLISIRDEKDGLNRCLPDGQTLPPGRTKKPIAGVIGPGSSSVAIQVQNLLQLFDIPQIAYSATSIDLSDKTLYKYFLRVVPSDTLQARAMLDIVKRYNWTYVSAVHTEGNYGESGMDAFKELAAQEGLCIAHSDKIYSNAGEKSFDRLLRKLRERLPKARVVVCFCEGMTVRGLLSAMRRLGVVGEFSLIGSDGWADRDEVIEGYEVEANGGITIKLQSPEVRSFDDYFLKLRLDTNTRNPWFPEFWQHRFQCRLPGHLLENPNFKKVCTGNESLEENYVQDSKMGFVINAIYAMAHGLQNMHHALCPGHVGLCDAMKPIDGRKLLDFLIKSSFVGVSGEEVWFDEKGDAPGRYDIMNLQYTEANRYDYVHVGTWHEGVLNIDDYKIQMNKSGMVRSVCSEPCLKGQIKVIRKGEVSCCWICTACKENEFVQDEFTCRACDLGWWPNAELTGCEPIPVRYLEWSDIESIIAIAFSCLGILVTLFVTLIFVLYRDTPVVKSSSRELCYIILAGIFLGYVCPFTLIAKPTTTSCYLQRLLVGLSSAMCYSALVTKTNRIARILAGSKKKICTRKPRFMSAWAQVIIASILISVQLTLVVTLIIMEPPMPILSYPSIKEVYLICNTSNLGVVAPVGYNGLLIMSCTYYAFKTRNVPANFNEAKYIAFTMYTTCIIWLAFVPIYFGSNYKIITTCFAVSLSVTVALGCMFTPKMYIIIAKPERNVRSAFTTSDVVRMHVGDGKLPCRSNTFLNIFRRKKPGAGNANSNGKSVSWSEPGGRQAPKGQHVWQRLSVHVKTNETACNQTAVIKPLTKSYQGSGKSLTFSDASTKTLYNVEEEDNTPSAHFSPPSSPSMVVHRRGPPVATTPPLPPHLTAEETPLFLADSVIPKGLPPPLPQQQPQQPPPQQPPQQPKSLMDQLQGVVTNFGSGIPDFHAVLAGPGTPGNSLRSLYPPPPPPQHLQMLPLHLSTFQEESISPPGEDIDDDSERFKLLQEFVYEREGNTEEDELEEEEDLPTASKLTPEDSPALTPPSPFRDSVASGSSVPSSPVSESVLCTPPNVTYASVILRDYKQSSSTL
Chain of hmGlu4 (Q14833 33-912): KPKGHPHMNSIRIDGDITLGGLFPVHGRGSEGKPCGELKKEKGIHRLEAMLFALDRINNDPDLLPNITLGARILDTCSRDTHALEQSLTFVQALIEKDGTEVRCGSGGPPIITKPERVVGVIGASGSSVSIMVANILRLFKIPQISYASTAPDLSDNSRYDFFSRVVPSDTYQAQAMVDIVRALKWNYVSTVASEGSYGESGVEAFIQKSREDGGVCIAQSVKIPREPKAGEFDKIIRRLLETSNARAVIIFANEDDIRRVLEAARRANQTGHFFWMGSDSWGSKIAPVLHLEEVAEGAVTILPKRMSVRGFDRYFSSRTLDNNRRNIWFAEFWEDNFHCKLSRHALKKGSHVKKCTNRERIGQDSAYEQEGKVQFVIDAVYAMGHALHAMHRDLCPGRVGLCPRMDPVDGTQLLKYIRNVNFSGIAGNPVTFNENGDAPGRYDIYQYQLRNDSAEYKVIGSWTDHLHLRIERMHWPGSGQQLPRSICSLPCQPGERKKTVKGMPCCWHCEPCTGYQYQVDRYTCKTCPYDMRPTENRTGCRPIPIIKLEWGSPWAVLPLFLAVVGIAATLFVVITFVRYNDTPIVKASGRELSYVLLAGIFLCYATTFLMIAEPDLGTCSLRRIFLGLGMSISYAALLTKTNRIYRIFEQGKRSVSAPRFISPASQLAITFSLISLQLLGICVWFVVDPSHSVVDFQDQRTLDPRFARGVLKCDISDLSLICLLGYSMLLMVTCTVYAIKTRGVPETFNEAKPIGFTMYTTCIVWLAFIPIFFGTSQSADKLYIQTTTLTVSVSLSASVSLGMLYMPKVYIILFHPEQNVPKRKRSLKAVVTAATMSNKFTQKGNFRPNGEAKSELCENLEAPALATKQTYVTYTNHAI

Structure (SMILES): C[C@@H](NC(=O)c1ccc(C#Cc2cccc(F)c2)cn1)C(C)(C)O [compound 18, (R)-5-((3-fluorophenyl)ethynyl)-N-(3-hydroxy-3-methylbutan-2-yl)picolinamide, reference compound]
time of peak convulsion responses after administration (Male C57Bl/6 mice; 1 or 3 mg/kg ip): approximately 5 min | behavioral convulsions (modified Racine score 0–5) (Male C57Bl/6 mice; 1 or 3 mg/kg ip): severe, dose-dependent behavioral manifestations of seizure activity; also recorded: Severe, dose-dependent behavioral convulsions

Structure (SMILES): O=C(Nc1ccc(N2C(=O)c3ccccc3C2=O)c(Cl)c1)c1coc2ccccc12 [10n]
mGlu1 PAM activity in words (human mGlu1 WT receptor [1]): inactive

Structure (SMILES): Cc1ccoc1C(=O)Nc1ccc(N2C(=O)c3ccc(Cl)cc3C2=O)c(Cl)c1 [17d, N-(3-Chloro-4-(5-chloro-1,3-dioxoisoindolin-2-yl)phenyl)-3-methylfuran-2-carboxamide]
rat CLHEP [2]: 17.2 mL/min/kg | rat CLINT [2]: 22.8 mL/min/kg | rat fu plasma [3]: unstable | parent compound remaining in human plasma [4]: no parent 17d remains | rat mGlu1 pEC50 (rat mGlu1 WT receptors): 6.95 ± 0.13 | parent compound remaining in rat plasma [5]: no parent 17d remains | human fu plasma [6]: unstable | behavioral convulsions (modified Racine score 0–5) (Male C57Bl/6 mice; 100 mg/kg ip): no measurable behavioral disturbances at any time point; also recorded: no adverse effects | human CLINT [7]: 2.90 mL/min/kg

Structure (SMILES): O=C(Nc1ccc(N2C(=O)c3ccccc3C2=O)c(Cl)c1)C1CCCO1 (stereo not drawn) [9n]
mGlu1 PAM activity in words (human mGlu1 WT receptor [1]): inactive

Structure (SMILES): O=C(Nc1ccc(N2C(=O)c3ccccc3C2=O)c(Cl)c1)c1cncs1 [9i]
mGlu1 PAM activity in words (human mGlu1 WT receptor [1]): inactive

Structure (SMILES): Cc1ccoc1C(=O)Nc1ccc(N2C(=O)c3cccc(Cl)c3C2=O)c(Cl)c1 [17c, N-(3-Chloro-4-(4-chloro-1,3-dioxoisoindolin-2-yl)phenyl)-3-methylfuran-2-carboxamide]
hmGlu4 pEC50 (±SEM) (hmGlu4): 5.94 ± 0.22

Structure (SMILES): O=C(Nc1ccc(N2C(=O)c3ccccc3C2=O)c(Cl)c1)c1cnco1 [9d]
mGlu1 PAM activity in words (human mGlu1 WT receptor [1]): inactive

Structure (SMILES): O=C(Nc1ccc(N2C(=O)c3ccccc3C2=O)c(Cl)c1)c1cc2ccccc2o1 [10m]
mGlu1 PAM activity in words (human mGlu1 WT receptor [1]): inactive

Structure (SMILES): O=C(Nc1ccc(N2C(=O)c3ccccc3C2=O)c(Cl)c1)c1ncco1 [9e]
mGlu1 PAM activity in words (human mGlu1 WT receptor [1]): inactive

Further lines, with some results ahead:

rat CLINT [2]: 39.9 mL/min/kg | rat fu plasma [3]: unstable | human fu plasma [6]: unstable | human CLINT [7]: 17.2 mL/min/kg
Structure (SMILES): O=C(Nc1ccc(N2C(=O)c3cccc(Cl)c3C2=O)c(Cl)c1)c1ncccc1Cl [compound 8, reference compound]

induction of epileptiform activity in CA3 ([8]; 50 μM, positive control): induced marked epileptiform activity
Structure (SMILES): N[C@H](C(=O)O)c1cc(O)cc(O)c1 [DHPG, S-3,5-dihydroxyphe-nylglycine, reference compound]

rat CLHEP [2]: 52.3 mL/min/kg | rat CLINT [2]: 207 mL/min/kg | hmGlu4 pEC50 (±SEM) (hmGlu4): 5.95 ± 0.16 | human CLHEP [7]: 2.70 mL/min/kg | human CLINT [7]: 3.10 mL/min/kg
Structure (SMILES): Cc1ccoc1C(=O)Nc1ccc(N2C(=O)c3cccc(F)c3C2=O)c(Cl)c1 [17e, N-(3-Chloro-4-(4-fluoro-1,3-dioxoisoindolin-2-yl)phenyl)-3-methylfuran-2-carboxamide]
fold shift of glutamate CRC at mGlu2 (mGlu2): < 2 fold | ago-PAM activity across all four mutants [9]: ≤ 40% | behavioral convulsions (modified Racine score 0–5) (Male C57Bl/6 mice; 100 mg/kg ip): no measurable behavioral disturbances at any time point; also recorded: no adverse effects | induction of epileptiform activity in CA3 ([8]; 10 μM bath application): did not induce epileptiform activity; also recorded: does not induce epileptiform activity

rat CLHEP [2]: 63.3 mL/min/kg | rat CLINT [2]: 661 mL/min/kg | human CLINT [7]: 262 mL/min/kg
Structure (SMILES): O=C(Nc1nc(C(F)(F)F)co1)C1c2ccccc2Oc2ccccc21 [compound 5, reference compound]
behavioral convulsions (modified Racine score 0–5) (Male C57Bl/6 mice; 100 mg/kg ip): no adverse effects

agonism at the highest concentration (human mGlu1 WT receptor [10]): < 20%
Structure (SMILES): Cc1ccoc1C(=O)Nc1ccc(N2C(=O)c3ccc(F)cc3C2=O)c(Cl)c1 [17f, N-(3-Chloro-4-(5-fluoro-1,3-dioxoisoindolin-2-yl)phenyl)-3-methylfuran-2-carboxamide]

rat CLHEP [2]: 59.7 mL/min/kg | rat CLINT [2]: 405 mL/min/kg | rat mGlu1 pEC50 (rat mGlu1 WT receptors): 6.95 ± 0.15 | human fu plasma [6]: unstable | CLp (Rat iv PK): 382 mL/min/kg | clearance (Rat iv PK; rat, plasma, iv, 0.2 mg/kg, CLp): 283 mL/min/kg | human CLINT [7]: 167 mL/min/kg
Structure (SMILES): Cc1ccoc1C(=O)Nc1ccc(N2C(=O)c3ccncc3C2=O)c(Cl)c1 [17g, N-(3-Chloro-4-(1,3-dioxo-1,3-dihydro-2H-pyrrolo[3,4-c]-pyridin-2-yl)phenyl)-3-methylfuran-2-carboxamide]
behavioral convulsions (modified Racine score 0–5) (Male C57Bl/6 mice; 100 mg/kg ip): no measurable behavioral disturbances at any time point; also recorded: no adverse effects
